According to ChEMBL document CHEMBL5257027 (Eur J Med Chem, 2016):

Assays:
[1] = tested on: Serine/threonine-protein kinase B-raf (Homo sapiens), P15056 [V600E]; assay: Inhibition of B-RAF V600E mutant (unknown origin) at 10 uM using […] as substrate incubated for 40 mins in presence of [gamma33P]ATP by scintillation counting based hotspot kinase assay relative to control
MDA-MB-468 [2] = assay: Antiproliferative activity against human MDA-MB-468 cells assessed as reduction in cell growth; assay type: functional
Summary of the method: (§1)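 NCI five-dose testing across the 58-line panel gives GI50, TGI and LC50 for each line. Subpanel lines report mean GI50 for each of the nine cancer types.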

[3] = Antiproliferative activity against human Panel non-small cell lung cancer (8 Carcinoma cell lines) assessed as reduction in mean cell growth; assay type: functional; conditions: Non-small cell lung cancer cell line; summary of the method: as §1
COLO 205 [4] = assay: Antiproliferative activity against human COLO 205 cells assessed as total growth inhibition; assay type: functional; summary of the method: as §1
HOP-92 [5] = assay: Antiproliferative activity against human HOP-92 cells assessed as reduction in cell growth; assay type: functional; summary of the method: as §1
SK-MEL-5 [6] = assay: Antiproliferative activity against human SK-MEL-5 cells assessed as reduction in cell growth; assay type: functional; summary of the method: as §1
RXF 393 [7] = assay: Antiproliferative activity against human RXF 393 cells assessed as reduction in cell growth; assay type: functional; summary of the method: as §1
SNB-75 [8] = assay: Cytotoxicity against human SNB-75 cells; assay type: functional; conditions: read-out: LC50 (the source's name)
Summary of the method: (§2)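 Run in the US NCI 58-cell-line screen covering nine cancer types (leukemia, NSCLC, colon, CNS, melanoma, ovarian, renal, prostate, breast). Five-dose mode gave GI50, TGI and LC50 values for each cell line. In the single-dose pre-screen, % inhibition was taken as 100 minus growth percentage.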

SNB-75 [9] = assay: Antiproliferative activity against human SNB-75 cells assessed as reduction in cell growth; assay type: functional; summary of the method: as §1
[10] = tested on: Panel ovarian (Carcinoma cell lines); assay: Antiproliferative activity against human Panel ovarian (7 Carcinoma cell lines) assessed as reduction in mean cell growth; assay type: functional; summary of the method: as §1
K562 [11] = assay: Cytotoxicity against human k562 cells; assay type: functional; conditions: read-out: LC50 (the source's name); summary of the method: as §2
NCI/ADR-RES [12] = assay: Antiproliferative activity against human NCI/ADR-RES cells assessed as reduction in cell growth; assay type: functional; summary of the method: as §1
SK-MEL-5 [13] = assay: Antiproliferative activity against human SK-MEL-5 cells assessed as total growth inhibition; assay type: functional; summary of the method: as §1
RXF 393 [14] = assay: Antiproliferative activity against human RXF 393 cells assessed as total growth inhibition; assay type: functional; summary of the method: as §1
[15] = Antiproliferative activity against human Panel NCI-58 (58 Carcinoma cell lines) assessed as reduction in mean cell growth at 10 uM; assay type: functional; set-up: scale not given: the % may be the effect or the level left
Summary of the method: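 NCI 58-cell-line screen covering leukemia, NSCLC, colon, CNS, melanoma, ovarian, renal, prostate and breast lines. Compounds given once at […] (micromolar per the line). Percent inhibition taken as 100 minus growth percent. Panel line reports the mean over all 58 lines.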

NCI/ADR-RES [16] = assay: Antiproliferative activity against human NCI/ADR-RES cells assessed as total growth inhibition; assay type: functional; summary of the method: as §1
PC-3 [17] = assay: Cytotoxicity against human PC-3 cells; assay type: functional; summary of the method: as §2
[18] = tested on: Panel colon (Carcinoma cell lines); assay: Antiproliferative activity against human Panel colon (7 Carcinoma cell lines) assessed as reduction in mean cell growth; assay type: functional; summary of the method: as §1
[19] = tested on: Panel CNS (Carcinoma cell lines); assay: Antiproliferative activity against human Panel CNS (6 Carcinoma cell lines) assessed as reduction in mean cell growth; assay type: functional; summary of the method: as §1
RXF 393 [20] = assay: Cytotoxicity against human RXF 393 cells; assay type: functional; summary of the method: as §2
[21] = molecular target: RAF proto-oncogene serine/threonine-protein kinase (Homo sapiens, UniProt P04049); assay: Inhibition of RAF1 (unknown origin) at 10 uM using […] as substrate incubated for 40 mins in presence of [gamma33P]ATP by scintillation counting based hotspot kinase assay relative to control
Sequence of RAF proto-oncogene serine/threonine-protein kinase (P04049 whole entry): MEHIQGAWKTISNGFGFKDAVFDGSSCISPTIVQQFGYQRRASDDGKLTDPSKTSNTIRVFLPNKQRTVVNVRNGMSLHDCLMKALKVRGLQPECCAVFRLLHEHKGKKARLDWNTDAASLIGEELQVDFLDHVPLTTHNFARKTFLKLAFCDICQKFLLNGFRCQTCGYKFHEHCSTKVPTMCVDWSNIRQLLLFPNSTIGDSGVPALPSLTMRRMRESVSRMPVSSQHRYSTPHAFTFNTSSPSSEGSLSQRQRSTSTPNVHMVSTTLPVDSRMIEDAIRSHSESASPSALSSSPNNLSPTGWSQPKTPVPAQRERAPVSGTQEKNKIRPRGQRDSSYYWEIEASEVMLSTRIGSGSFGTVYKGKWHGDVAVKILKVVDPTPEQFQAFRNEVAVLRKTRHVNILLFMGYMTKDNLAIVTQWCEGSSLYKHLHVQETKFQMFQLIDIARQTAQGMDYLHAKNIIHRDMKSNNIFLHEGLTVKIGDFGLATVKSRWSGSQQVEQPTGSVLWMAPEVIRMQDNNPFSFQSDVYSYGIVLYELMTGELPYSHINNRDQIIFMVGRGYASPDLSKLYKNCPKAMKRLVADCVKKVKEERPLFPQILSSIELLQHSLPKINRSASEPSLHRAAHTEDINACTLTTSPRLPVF

[22] = tested on: Panel renal (Carcinoma cell lines); assay: Antiproliferative activity against human Panel renal (8 Carcinoma cell lines) assessed as reduction in mean cell growth; assay type: functional; summary of the method: as §1
PC-3 [23] = assay: Antiproliferative activity against human PC-3 cells assessed as total growth inhibition; assay type: functional; summary of the method: as §1
[24] = molecular target: Epidermal growth factor receptor (Homo sapiens) (UniProt P00533); assay: Inhibition of EGFR (unknown origin) at 10 uM using […] as substrate incubated for 40 mins in presence of [gamma33P]ATP by scintillation counting based hotspot kinase assay relative to control
Sequence of Epidermal growth factor receptor (Homo sapiens) (P00533 whole entry): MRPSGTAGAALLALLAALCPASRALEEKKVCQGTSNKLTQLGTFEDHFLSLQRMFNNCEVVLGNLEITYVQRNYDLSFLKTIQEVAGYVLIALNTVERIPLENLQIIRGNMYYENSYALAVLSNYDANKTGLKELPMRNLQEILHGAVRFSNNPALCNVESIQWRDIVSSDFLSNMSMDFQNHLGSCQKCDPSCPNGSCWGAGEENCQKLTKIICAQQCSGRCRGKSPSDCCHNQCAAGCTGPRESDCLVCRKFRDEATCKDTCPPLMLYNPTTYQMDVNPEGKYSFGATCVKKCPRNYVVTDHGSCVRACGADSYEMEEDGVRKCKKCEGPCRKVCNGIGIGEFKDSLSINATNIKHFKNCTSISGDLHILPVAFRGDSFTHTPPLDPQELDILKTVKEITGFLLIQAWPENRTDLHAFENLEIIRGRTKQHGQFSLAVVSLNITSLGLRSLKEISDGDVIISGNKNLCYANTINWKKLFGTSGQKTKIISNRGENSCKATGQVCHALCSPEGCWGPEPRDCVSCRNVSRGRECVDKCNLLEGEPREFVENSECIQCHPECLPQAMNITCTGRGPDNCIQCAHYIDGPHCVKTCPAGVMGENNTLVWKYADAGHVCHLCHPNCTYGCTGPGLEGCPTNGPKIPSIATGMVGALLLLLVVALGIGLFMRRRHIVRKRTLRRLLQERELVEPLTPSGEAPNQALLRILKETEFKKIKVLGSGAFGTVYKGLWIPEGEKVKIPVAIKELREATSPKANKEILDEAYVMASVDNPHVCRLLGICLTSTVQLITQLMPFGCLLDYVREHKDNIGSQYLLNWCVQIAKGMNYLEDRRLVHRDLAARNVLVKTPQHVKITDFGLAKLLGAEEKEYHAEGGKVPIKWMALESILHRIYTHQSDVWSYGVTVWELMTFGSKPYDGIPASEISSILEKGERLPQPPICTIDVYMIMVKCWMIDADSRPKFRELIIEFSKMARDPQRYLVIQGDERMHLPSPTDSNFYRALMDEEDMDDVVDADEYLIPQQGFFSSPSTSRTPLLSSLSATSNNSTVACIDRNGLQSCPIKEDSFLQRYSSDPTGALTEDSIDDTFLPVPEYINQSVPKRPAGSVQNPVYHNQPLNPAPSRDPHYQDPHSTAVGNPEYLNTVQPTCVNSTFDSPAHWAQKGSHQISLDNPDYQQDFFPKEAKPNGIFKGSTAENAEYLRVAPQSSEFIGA

PC-3 [25] = assay: Antiproliferative activity against human PC-3 cells assessed as reduction in cell growth; assay type: functional; summary of the method: as §1
HCT-15 [26] = assay: Antiproliferative activity against human HCT-15 cells assessed as total growth inhibition; assay type: functional; summary of the method: as §1
[27] = molecular target: Mitogen-activated protein kinase 14 (Homo sapiens) (UniProt Q16539); assay: Inhibition of MAPK14 (p38 alpha) (unknown origin) at 10 uM using […] as substrate incubated for 40 mins in presence of [gamma33P]ATP by scintillation counting based hotspot kinase assay relative to control
Sequence of Mitogen-activated protein kinase 14 (Homo sapiens) (Q16539 whole entry): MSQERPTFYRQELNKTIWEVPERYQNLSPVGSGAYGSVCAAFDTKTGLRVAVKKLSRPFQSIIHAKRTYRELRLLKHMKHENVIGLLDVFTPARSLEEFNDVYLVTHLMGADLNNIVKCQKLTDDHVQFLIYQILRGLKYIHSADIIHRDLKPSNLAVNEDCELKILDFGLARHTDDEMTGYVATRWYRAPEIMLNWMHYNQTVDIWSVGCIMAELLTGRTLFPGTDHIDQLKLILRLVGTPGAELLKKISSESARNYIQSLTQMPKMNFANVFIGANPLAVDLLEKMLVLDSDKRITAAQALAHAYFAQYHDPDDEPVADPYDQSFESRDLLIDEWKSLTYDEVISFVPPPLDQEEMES

Homo sapiens = species: Homo sapiens; assay: Inhibition of ABL […] mutant (unknown origin) at 10 uM using […] as substrate incubated for 40 mins in presence of [gamma33P]ATP by scintillation counting based hotspot kinase assay relative to control
NCI/ADR-RES [28] = assay: Cytotoxicity against human NCI/ADR-RES cells; assay type: functional; summary of the method: as §2
[29] = molecular target: Tyrosine-protein kinase ABL1 (Homo sapiens) (UniProt P00519); assay: Inhibition of ABL (unknown origin) at 10 uM using […] as substrate incubated for 40 mins in presence of [gamma33P]ATP by scintillation counting based hotspot kinase assay relative to control
Sequence of Tyrosine-protein kinase ABL1 (Homo sapiens) (P00519 whole entry): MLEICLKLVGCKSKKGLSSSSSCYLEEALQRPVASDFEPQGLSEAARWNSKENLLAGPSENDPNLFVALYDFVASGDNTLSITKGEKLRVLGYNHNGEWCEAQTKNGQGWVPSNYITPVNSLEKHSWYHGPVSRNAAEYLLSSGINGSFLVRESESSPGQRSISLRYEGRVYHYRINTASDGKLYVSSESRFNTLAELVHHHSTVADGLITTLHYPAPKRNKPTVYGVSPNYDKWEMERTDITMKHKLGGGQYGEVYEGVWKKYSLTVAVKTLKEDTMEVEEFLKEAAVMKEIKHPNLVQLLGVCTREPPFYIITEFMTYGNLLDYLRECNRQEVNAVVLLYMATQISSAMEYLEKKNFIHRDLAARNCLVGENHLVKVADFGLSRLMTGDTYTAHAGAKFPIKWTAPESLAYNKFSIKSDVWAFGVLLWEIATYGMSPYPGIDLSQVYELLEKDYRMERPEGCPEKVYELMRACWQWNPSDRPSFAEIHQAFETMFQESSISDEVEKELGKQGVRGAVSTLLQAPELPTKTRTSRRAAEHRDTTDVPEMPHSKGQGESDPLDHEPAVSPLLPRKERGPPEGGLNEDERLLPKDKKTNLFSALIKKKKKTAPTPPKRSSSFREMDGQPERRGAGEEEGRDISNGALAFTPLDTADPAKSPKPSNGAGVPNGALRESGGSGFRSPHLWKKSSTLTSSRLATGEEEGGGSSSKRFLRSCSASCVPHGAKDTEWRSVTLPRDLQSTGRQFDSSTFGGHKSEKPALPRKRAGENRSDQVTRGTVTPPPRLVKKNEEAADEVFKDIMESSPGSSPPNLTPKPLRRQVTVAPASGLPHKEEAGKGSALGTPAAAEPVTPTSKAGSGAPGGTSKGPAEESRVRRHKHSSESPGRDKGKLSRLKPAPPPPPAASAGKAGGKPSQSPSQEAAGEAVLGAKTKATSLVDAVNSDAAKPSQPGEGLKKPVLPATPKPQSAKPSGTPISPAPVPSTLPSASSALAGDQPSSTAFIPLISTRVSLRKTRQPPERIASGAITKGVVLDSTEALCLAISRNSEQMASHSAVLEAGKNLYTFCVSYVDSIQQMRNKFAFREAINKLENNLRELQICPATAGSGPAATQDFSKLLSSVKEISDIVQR

SNB-75 [30] = assay: Antiproliferative activity against human SNB-75 cells assessed as total growth inhibition; assay type: functional; summary of the method: as §1
HCT-15 [31] = assay: Antiproliferative activity against human HCT-15 cells assessed as reduction in cell growth; assay type: functional; summary of the method: as §1
[32] = tested on: Panel leukemia (Carcinoma cell lines); assay: Antiproliferative activity against human Panel leukemia (5 Carcinoma cell lines) assessed as reduction in mean cell growth; assay type: functional; summary of the method: as §1
K562 [33] = assay: Antiproliferative activity against human K562 cells assessed as reduction in cell growth; assay type: functional; summary of the method: as §1
[34] = molecular target: Serine/threonine-protein kinase B-raf (Homo sapiens) (UniProt P15056); assay: Inhibition of B-RAF (unknown origin) at 10 uM using […] as substrate incubated for 40 mins in presence of [gamma33P]ATP by scintillation counting based hotspot kinase assay relative to control
Sequence of Serine/threonine-protein kinase B-raf (Homo sapiens) (P15056 whole entry): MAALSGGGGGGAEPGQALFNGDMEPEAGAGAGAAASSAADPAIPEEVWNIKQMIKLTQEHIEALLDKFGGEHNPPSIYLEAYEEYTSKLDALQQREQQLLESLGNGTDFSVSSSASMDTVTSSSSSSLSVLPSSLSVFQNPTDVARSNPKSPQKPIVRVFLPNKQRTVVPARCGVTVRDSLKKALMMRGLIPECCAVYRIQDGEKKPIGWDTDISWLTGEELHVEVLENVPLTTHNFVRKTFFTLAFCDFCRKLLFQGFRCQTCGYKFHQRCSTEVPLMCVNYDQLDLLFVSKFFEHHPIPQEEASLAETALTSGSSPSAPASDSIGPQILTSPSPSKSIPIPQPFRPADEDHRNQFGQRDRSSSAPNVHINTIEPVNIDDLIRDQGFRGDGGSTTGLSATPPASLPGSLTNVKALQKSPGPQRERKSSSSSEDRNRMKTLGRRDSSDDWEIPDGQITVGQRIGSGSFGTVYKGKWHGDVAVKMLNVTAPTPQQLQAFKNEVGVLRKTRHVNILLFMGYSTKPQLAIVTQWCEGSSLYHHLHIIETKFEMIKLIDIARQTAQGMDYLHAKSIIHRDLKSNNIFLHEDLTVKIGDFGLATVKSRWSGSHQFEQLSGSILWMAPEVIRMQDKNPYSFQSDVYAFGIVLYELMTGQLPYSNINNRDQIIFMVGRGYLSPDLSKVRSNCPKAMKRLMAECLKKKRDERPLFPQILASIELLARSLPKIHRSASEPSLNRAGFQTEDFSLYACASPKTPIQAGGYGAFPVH

[35] = tested on: Panel prostate (Carcinoma cell lines); assay: Antiproliferative activity against human Panel prostate (2 Carcinoma cell lines) assessed as reduction in mean cell growth; assay type: functional; summary of the method: as §1
HOP-92 [36] = assay: Antiproliferative activity against human HOP-92 cells assessed as total growth inhibition; assay type: functional; summary of the method: as §1
COLO 205 [37] = assay: Cytotoxicity against human COLO 205 cells; assay type: functional; summary of the method: as §2
HCT-15 [38] = assay: Cytotoxicity against human HCT-15 cells; assay type: functional; conditions: read-out: LC50 (the source's name); summary of the method: as §2
SK-MEL-5 [39] = assay: Cytotoxicity against human SK-MEL-5 cells; assay type: functional; summary of the method: as §2
[40] = tested on: Panel melanoma (Carcinoma cell lines); assay: Antiproliferative activity against human Panel melanoma (9 Carcinoma cell lines) assessed as reduction in mean cell growth; assay type: functional; summary of the method: as §1
MDA-MB-468 [41] = assay: Antiproliferative activity against human MDA-MB-468 cells assessed as total growth inhibition; assay type: functional; summary of the method: as §1
[42] = tested on: Panel breast (Carcinoma cell lines); assay: Antiproliferative activity against human Panel breast (6 Carcinoma cell lines) assessed as reduction in mean cell growth; assay type: functional; summary of the method: as §1
COLO 205 [43] = assay: Antiproliferative activity against human COLO 205 cells assessed as reduction in cell growth; assay type: functional; summary of the method: as §1
HOP-92 [44] = assay: Cytotoxicity against human HOP-92 cells; assay type: functional; summary of the method: as §2
MDA-MB-468 [45] = assay: Cytotoxicity against human MDA-MB-468 cells; assay type: functional; conditions: read-out: LC50 (the source's name); summary of the method: as §2
L132 = assay: Cytotoxicity against human L132 cells assessed as reduction in cell growth at 31.3 to 100 uM relative to control; assay type: toxicity, cell-based; set-up: scale not given: the % may be the effect or the level left; conditions: l132, 100 µM, dose 31.3-100 µM
K562 [46] = assay: Antiproliferative activity against human K562 cells assessed as total growth inhibition; assay type: functional; summary of the method: as §1

Sequence of Serine/threonine-protein kinase B-raf (Homo sapiens), P15056 [V600E] (P15056 whole entry V600E): as the sequence (P15056 whole entry) above, with V600E counted along it

O=C(NCCCNc1cc(-c2cn(-c3ccccc3)nc2-c2cccc(O)c2)ccn1)c1ccccc1
inhibition [1]: 34.4% | GI50 (MDA-MB-468 [2]): 1.38 µM | GI50 [3]: 3.4 µM | TGI (COLO 205 [4]): 3.67 µM | GI50 (HOP-92 [5]): 1.7 µM | GI50 (SK-MEL-5 [6]): 1.49 µM | GI50 (RXF 393 [7]): 1.97 µM | CC50 (SNB-75 [8]): 100 µM | GI50 (SNB-75 [9]): 1.68 µM | GI50 [10]: 4.17 µM | CC50 (K562 [11]): 100 µM | GI50 (NCI/ADR-RES [12]): 2.67 µM | TGI (SK-MEL-5 [13]): 3.12 µM | TGI (RXF 393 [14]): 6.2 µM | Activity [15]: >80% | TGI (NCI/ADR-RES [16]): 9.79 µM | LC50 (PC-3 [17]): 100 µM | GI50 [18]: 2.3 µM | GI50 [19]: 3.6 µM | LC50 (RXF 393 [20]): 100 µM | inhibition [21]: 39.6% | GI50 [22]: 3.63 µM | TGI (PC-3 [23]): 15.2 µM | inhibition [24]: 3.72% | GI50 (PC-3 [25]): 2.1 µM | TGI (HCT-15 [26]): 5.12 µM | inhibition [27]: 74.5% | inhibition (Homo sapiens): 9.61% | LC50 (NCI/ADR-RES [28]): 100 µM | inhibition [29]: 16% | TGI (SNB-75 [30]): 46.9 µM | GI50 (HCT-15 [31]): 1.51 µM | GI50 [32]: 1.62 µM | GI50 (K562 [33]): 0.75 µM | inhibition [34]: 10.8% | GI50 [35]: 3.69 µM | TGI (HOP-92 [36]): 24.5 µM | LC50 (lethal concentration 50%) (COLO 205 [37]): 7.88 µM | CC50 (HCT-15 [38]): 100 µM | LC50 (SK-MEL-5 [39]): 6.54 µM | GI50 [40]: 2.3 µM | TGI (MDA-MB-468 [41]): 3.36 µM | GI50 [42]: 2.13 µM | GI50 (COLO 205 [43]): 1.71 µM | LC50 (HOP-92 [44]): 100 µM

O=C(NCCCNc1cc(-c2cn(-c3ccccc3)nc2-c2cccc(O)c2)ccn1)c1ccc(F)cc1
inhibition [1]: 40.1% | GI50 (MDA-MB-468 [2]): 1.59 µM | GI50 [3]: 3.12 µM | TGI (COLO 205 [4]): 3.78 µM | GI50 (HOP-92 [5]): 2.13 µM | GI50 (SK-MEL-5 [6]): 1.61 µM | GI50 (RXF 393 [7]): 1.63 µM | CC50 (SNB-75 [8]): 74 µM | GI50 (SNB-75 [9]): 5.19 µM | GI50 [10]: 3.46 µM | CC50 (K562 [11]): 100 µM | GI50 (NCI/ADR-RES [12]): 2.2 µM | TGI (SK-MEL-5 [13]): 3.15 µM | CC50 (MDA-MB-468 [45]): 6.92 µM | TGI (RXF 393 [14]): 3.03 µM | Activity [15]: >80% | TGI (NCI/ADR-RES [16]): 5.82 µM | Activity (L132): 50% | LC50 (PC-3 [17]): 44.3 µM | GI50 [18]: 2.16 µM | GI50 [19]: 3.29 µM | LC50 (RXF 393 [20]): 5.99 µM | inhibition [21]: 36.4% | GI50 [22]: 2.84 µM | TGI (PC-3 [23]): 5.24 µM | inhibition [24]: 15.7% | GI50 (PC-3 [25]): 2.81 µM | TGI (HCT-15 [26]): 3.71 µM | inhibition [27]: 66.6% | inhibition (Homo sapiens): 14.6% | LC50 (NCI/ADR-RES [28]): 29.7 µM | inhibition [29]: 16.1% | TGI (SNB-75 [30]): 12.5 µM | GI50 (HCT-15 [31]): 1.77 µM | GI50 [32]: 1.98 µM | GI50 (K562 [33]): 1.93 µM | inhibition [34]: 22.5% | GI50 [35]: 3.72 µM | TGI (HOP-92 [36]): 3.28 µM | LC50 (lethal concentration 50%) (COLO 205 [37]): 7.6 µM | CC50 (HCT-15 [38]): 8.09 µM | LC50 (SK-MEL-5 [39]): 5.72 µM | GI50 [40]: 1.91 µM | TGI (MDA-MB-468 [41]): 3.43 µM | GI50 [42]: 1.89 µM | GI50 (COLO 205 [43]): 1.6 µM | TGI (K562 [46]): 4.83 µM | LC50 (HOP-92 [44]): 7.38 µM
